Compound activity deposited in PubChem BioAssay by several laboratories.
Ins promoter up – MIN6 insulin promoter up-regulation. actives 0.3% (n = 190,000). MIN6 insulin promoter-GFP reporter, high-content imaging; hits give high values. z-score at 5 µM;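 active means z-score above 3 at 5 µM with at least 500 cells counted in the well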
Autophagy HCS – modulators of autophagy; calls only at 10 µM (by protocol); actives 0.98% (n = 190,000); MEF GFP-LC3 puncta imaging; test concentration mostly 10 µM; AID 463193;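 active means percentage of spot-positive cells more than 3 SD above its plate mean, without a fluorescence outlier flag or 80% toxicity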
ROMK mod – modulates human ROMK potassium channel activity. Tet-inducible ROMK, thallium flux fluorescence; actives lie on both sides. AID 1918. B-score at 10 µM. actives 2% (n = 130,000). P48048;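 active means signal ratio slope over the read window, or its plate-corrected B-score, at least 3 SD from the plate mean, either direction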;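 further: B-score of the F/F0 ratio slope over 7 to 12 s after thallium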
ABCB1 block – blocks JC-1 efflux by human ABCB1 transporter | P08183 | CCRF-Adr cells, flow cytometry | inhibition, % at 6.6 µM | actives 0.067% (n = 190,000) | AID 1326; in the data active means inhibition above about 40%;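 further: higher value means more JC-1 retained so stronger ABCB1 efflux block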
Target sequence (P08183 whole entry, looked up): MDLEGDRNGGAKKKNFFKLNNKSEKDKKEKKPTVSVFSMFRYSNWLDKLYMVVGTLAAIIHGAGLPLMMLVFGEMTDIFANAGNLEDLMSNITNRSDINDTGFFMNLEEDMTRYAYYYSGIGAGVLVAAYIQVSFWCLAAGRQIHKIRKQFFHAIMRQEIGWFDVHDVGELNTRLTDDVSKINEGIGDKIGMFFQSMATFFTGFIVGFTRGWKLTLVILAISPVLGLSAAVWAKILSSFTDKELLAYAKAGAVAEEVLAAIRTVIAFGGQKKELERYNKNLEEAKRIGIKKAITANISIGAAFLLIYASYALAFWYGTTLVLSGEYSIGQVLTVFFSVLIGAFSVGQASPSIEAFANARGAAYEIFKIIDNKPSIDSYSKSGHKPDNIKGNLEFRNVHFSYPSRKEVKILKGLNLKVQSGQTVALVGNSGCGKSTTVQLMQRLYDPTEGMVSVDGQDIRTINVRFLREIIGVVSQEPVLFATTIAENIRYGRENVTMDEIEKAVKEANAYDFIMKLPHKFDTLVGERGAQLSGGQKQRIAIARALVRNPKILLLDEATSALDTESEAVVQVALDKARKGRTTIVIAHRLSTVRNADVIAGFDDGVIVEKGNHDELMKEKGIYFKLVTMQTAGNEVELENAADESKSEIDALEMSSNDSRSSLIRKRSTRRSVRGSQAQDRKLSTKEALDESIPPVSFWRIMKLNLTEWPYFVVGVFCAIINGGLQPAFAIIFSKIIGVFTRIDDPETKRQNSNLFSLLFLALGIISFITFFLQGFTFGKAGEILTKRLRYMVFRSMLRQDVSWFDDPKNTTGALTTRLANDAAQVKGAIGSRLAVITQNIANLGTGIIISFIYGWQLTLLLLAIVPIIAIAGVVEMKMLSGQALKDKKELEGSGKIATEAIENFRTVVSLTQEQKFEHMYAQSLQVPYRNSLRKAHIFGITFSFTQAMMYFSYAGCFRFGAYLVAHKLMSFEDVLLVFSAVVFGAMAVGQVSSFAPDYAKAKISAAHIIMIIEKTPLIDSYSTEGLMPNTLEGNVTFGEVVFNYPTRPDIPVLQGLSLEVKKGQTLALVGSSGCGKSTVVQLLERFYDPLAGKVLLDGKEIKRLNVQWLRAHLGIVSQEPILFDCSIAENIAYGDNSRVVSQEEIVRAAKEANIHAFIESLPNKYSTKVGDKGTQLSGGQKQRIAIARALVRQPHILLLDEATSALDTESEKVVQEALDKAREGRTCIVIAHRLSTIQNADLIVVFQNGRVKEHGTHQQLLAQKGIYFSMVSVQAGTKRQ
ABCG2 inh – blocks JC-1 efflux by human ABCG2 transporter. Q9UNQ0. IgMXP3 cells, flow cytometry. inhibition, % at 6.6 µM. actives 0.1% (n = 190,000). AID 1325;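 active means inhibition above 80%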
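Read-out basis: Efflux inhibition in percent versus controls | Test system: ABCG2 IgMXP3 and barcoded ABCB1 CCRF-Adr cell mix | Quantity: 3 million cells/mL in well | Schedule: 10 min at 25 °C | Control set: Nicardipine as high control, DMSO as low control | Reagent: JC-1 as fluorescent efflux pump substrate | Signal: Flow cytometry of retained JC-1 fluorescence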
SDO1 yeast rescue – compounds rescuing growth of sdo1-depleted yeast, bone marrow failure model | S. cerevisiae sdo1-depleted JHY4D growth rescue, OD600 30 h; hits give high values; pdr5 snq2 efflux-pump mutant strain | z-score at 10 µM | actives 0.21% (n = 140,000);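 active means z-score above 3 at both the 24 hr and the 30 hr optical density reads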
Numbers stand for hits; – = inactive; ? = inconclusive; · = not tested or not shown; + = active, no number. Shown are actives, neighbours in structure and some others; about 2.3% of the full set was active somewhere.

SMILES	Ins promoter up	Autophagy HCS	ROMK mod	ABCB1 block	ABCG2 inh	SDO1 yeast rescue
N#Cc1c(NCCN)nc(NCc2ccccc2)c2c1CCN(Cc1ccccc1)C2	–	+	·	·	·	·
O=Cc1[nH]c2ccccc2c1N(C(=O)CCl)c1ccc([N+](=O)[O-])cc1	–	·	-2	·	·	·
CN(C(=O)Nc1cnc2ccccc2c1)c1ccccc1	–	–	–	–	–	·
c1cnc2c(c1)ncc1cscc12	–	–	–	–	–	–
O=C(c1ccc2c(c1)OCO2)N1CCCC1	8.9	–	·	–	–	–
CN1CC=C2C(C#N)=C(N)C(C#N)(C#N)[C@H](c3cccs3)[C@H]2C1	·	+	–	–	–	–
COc1cc(C(=O)N/N=C(\C)c2ccc3c(c2)OCO3)cc(OC)c1OC	–	+	–	–	–	·
COc1ccc(CNC(=O)COC(=O)/C=C/c2cccc(Br)c2)cc1OC	–	–	–	–	–	·
COc1cccc(N/C(N)=N/c2nc(CSc3ccccn3)cc(=O)[nH]2)c1	–	+	–	–	–	·
Cc1cc(NC(=O)CCCn2nc([N+](=O)[O-])c(Cl)c2C)no1	–	+	·	–	–	·
CCn1c(Cn2nnc(-c3ccccc3)n2)nnc1SCC(=O)Nc1ccc(C(C)=O)cc1	4.9	–	·	–	–	–
Clc1cccc(Cl)c1C1=NOC(c2nnc(-c3ccccc3)o2)C1 (stereo not drawn)	–	·	·	·	·	·
CCOc1ccccc1OCCCC(=O)Nc1sccc1C(N)=O	–	–	–	–	–	–
N#CC1=C(N)Oc2n[nH]c(-c3cccs3)c2C1c1ccncc1 (stereo not drawn)	–	–	–	–	–	·
COc1ccc(OC)c(C(c2nnnn2CCc2ccccc2)N2CCC(C(N)=O)CC2)c1 (stereo not drawn)	–	–	·	–	–	–
CCC/C(=N/Nc1ccc(Cl)cc1)c1cnnc(-c2ccccc2)n1	·	+	–	·	·	·
Cc1nn(C)c(C)c1NC(=O)CCl	–	–	–	–	–	·
Nc1c(C(=O)Nc2ccccc2F)sc2nc(Cc3ccccc3)cc(C(F)(F)F)c12	·	+	·	–	–	–
Cc1cc(C)n(-c2cc(C(=O)O)cc(C(=O)O)c2)n1	–	–	–	–	–	·
CCNc1sc(S(C)(=O)=O)nc1S(=O)(=O)c1ccc(Cl)cc1	·	–	–	–	–	·
N#C/C(=N\Nc1cccc(C(F)(F)F)c1)C(=O)c1csc(-c2cccnc2)n1	–	·	-3.85	·	·	·
O=C(c1ccc(-c2ccccc2)cc1)C1CCCN(C(=O)c2ccncc2)C1 (stereo not drawn)	–	+	·	–	–	·
Cc1ccc(SC2CC(=O)N(c3ccc4c(c3)OCCO4)C2=O)cc1 (stereo not drawn)	–	–	–	–	–	·
CC(C)N1CCC(N2CCN(CCCn3cccn3)CC2CCO)CC1 (stereo not drawn)	–	–	–	–	–	·
Cc1cc(C)c(C(=O)CN2C(=O)NC3(CCCCCC3)C2=O)cc1C	–	+	–	–	–	·
SMILES	Ins promoter up	Autophagy HCS	ROMK mod	ABCB1 block	ABCG2 inh	SDO1 yeast rescue
Cc1nc(Nc2cccc(C(F)(F)F)c2)nc2c1C(=O)CC(C)C2 (stereo not drawn)	–	+	·	–	–	–
Clc1ccccc1Nc1nc(-c2cccnc2)cs1	·	–	–	–	–	·
COc1cc(CCCN2C(=S)NC[C@@H]2CC2CCCCC2)cc(OC)c1OC	–	·	·	·	·	·
CC(C)CSC1=NSC2=NC(=O)/C(=C\c3coc4ccccc4c3=O)C(=N)N12	–	–	·	133.6	+	·
COC(=O)c1ccc(COc2ccc(C)cc2[N+](=O)[O-])o1	–	·	·	·	·	·
O=C(CCc1nc2ccccc2c(=O)[nH]1)NCc1ccco1	–	+	–	–	–	·
Cc1nc2cc(N3CCN(C)CC3)c(NC(=O)Cc3ccccc3)cc2c(=O)n1Cc1ccccc1	–	–	·	–	–	–
CC(=O)Nc1ccc(NC(=O)COC(=O)c2c3c(nc4ccccc24)CCN(Cc2ccccc2)C3)cc1	–	+	·	–	–	–
CCOC(=O)c1cc(-c2ccccc2)n(CC(=O)O)c1C	–	+	–	–	–	–
Cc1cccc2sc(N(CCCN(C)C)C(=O)CN3C(=O)c4ccccc4C3=O)nc12	–	–	–	–	–	·
CN(C)c1ccc(/C=C/c2ccc3c4ccccc4ccc3[n+]2-c2ccccc2)cc1	?	+	–	–	–	·
N#Cc1ccccc1Cn1cc(/C=N/Nc2ccc([N+](=O)[O-])cn2)c2ccccc21	·	–	–	–	–	·
CCC1CCCCN1S(=O)(=O)c1ccc(NC(=O)CSc2ncccc2C(=O)O)cc1 (stereo not drawn)	–	+	·	–	–	–
COCCN1C(=O)C(=O)/C(=C(/O)c2ccc(S(=O)(=O)N3CCOCC3)cc2)C1c1cccc(Cl)c1 (stereo not drawn)	–	·	·	·	·	·
CC1CCC(C(C)C)C(OC(=O)CSc2nnc(N)s2)C1 (stereo not drawn)	–	–	·	–	–	–
COc1ccc(C2C(C(=O)Nc3ccccc3OC)=C(C)Nc3ncnn32)cc1 (stereo not drawn)	–	+	·	–	–	–
O=C(c1nn2cccnc2c1Cl)N1CCN(c2ccccc2)CC1	–	+	–	–	–	–
Cc1cc(C(=O)CSCc2nnc3n(CCC(C)C)c(=O)c4ccccc4n23)c(C)n1C	·	–	·	·	·	·
COc1ccccc1-c1nnc(NC(=O)c2ccc(S(=O)(=O)N(C)Cc3ccccc3)cc2)o1	–	–	-3.4	–	–	–
Cc1nc(NCc2ccc3c(c2)OCO3)c2nnn(Cc3ccccc3)c2n1	–	+	·	–	–	–
CC(=O)Nc1ccc(NC(=O)C(C)OC(=O)c2ccccc2NS(=O)(=O)c2cccs2)cc1 (stereo not drawn)	–	·	·	·	·	·
C=CCNC(=O)c1ccc(OC2CCN(S(=O)(=O)N(C)C)CC2)cc1	–	–	–	–	–	·
O=C(O)CCC(=O)Nc1ccc(S(=O)(=O)NCCc2ccccc2)cc1	–	·	·	·	·	·
